Experimental data reported in ChEMBL document CHEMBL5038600, “Discovery of M-1121 as an Orally Active Covalent Inhibitor of Menin-MLL Interaction Capable of Achieving Complete and Long-Lasting Tumor Regression” (J Med Chem, 2021).

Columns and labels:
[1] = test system: MOLM-13; assay: Anti-proliferative activity against human MOLM-13 cells harboring MLL/AF9 fusion protein assessed as cell growth inhibition measured after 4 days by Cell Titre Glo Luminescent Cell viability assay; type: functional, cell-based; settings: MOLM-13, 96 h
[2] = molecular target: T1, Menin (Homo sapiens) (UniProt O00255); assay: Binding affinity to recombinant human menin protein assessed as covalent complex formation incubated for 30 mins by LC/MS analysis; design: concentration or dose not given beside the values
T1 sequence (whole entry): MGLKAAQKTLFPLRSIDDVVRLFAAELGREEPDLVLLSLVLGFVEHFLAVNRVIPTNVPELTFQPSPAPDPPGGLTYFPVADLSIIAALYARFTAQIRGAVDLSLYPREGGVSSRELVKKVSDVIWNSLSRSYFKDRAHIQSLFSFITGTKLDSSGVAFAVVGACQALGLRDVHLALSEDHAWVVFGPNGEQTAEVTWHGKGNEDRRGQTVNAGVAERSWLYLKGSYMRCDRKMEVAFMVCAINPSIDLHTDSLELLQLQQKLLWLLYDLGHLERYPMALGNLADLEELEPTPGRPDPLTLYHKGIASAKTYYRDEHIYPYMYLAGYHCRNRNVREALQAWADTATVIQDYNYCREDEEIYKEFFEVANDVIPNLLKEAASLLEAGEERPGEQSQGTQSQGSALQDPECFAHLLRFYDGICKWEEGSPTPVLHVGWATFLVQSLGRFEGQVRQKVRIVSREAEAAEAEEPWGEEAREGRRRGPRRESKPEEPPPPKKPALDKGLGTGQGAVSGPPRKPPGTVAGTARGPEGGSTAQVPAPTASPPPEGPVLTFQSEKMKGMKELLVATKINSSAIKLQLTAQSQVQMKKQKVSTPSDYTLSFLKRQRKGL

[3] = molecular target: T1, Menin (Homo sapiens); assay: Binding affinity to recombinant human menin protein assessed as covalent complex formation incubated for 1 hrs by LC/MS analysis; design: concentration or dose not given beside the values
Summary of the method: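 Menin (25 mg/mL in 25 mM Tris pH 8.0, 150 mM NaCl, 5 mM DTT) incubated with compound at a 1:1.2 protein:compound molar ratio for 1 h or overnight at 4 °C. Diluted to 1 mg/mL, then reverse-phase C4 LC with a 5–100% MeCN/0.2% formic acid gradient and Q-TOF mass spectrometry to detect the covalent adduct.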

[4] = molecular target: T1, Menin (Homo sapiens); assay: Binding affinity to recombinant human menin protein assessed as covalent complex formation measured after overnight incubation by LC/MS analysis; design: concentration or dose not given beside the values
[5] = test system: MV4-11; assay: Anti-proliferative activity against human MV4-11 cells harboring MLL/AF4 fusion protein assessed as cell growth inhibition measured after 4 days by Cell Titre Glo Luminescent Cell viability assay; type: functional, cell-based; settings: MV4-11, 96 h
[6] = molecular target: T1, Menin (Homo sapiens); assay: Binding affinity to recombinant human menin protein assessed as covalent complex formation incubated for 10 mins by LC/MS analysis; design: concentration or dose not given beside the values
[7] = Plasma concentration in mouse at 25 mg/kg, po measured after 6 hrs; type: ADME, organism-based
Summary of the method: (§1)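 Mice given a single oral dose of 25 mg/kg; plasma concentrations sampled at 1, 3 and 6 h post-dose.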

[8] = Plasma concentration in mouse at 25 mg/kg, po measured after 1 hr; type: ADME, organism-based; summary of the method: as §1
[9] = Plasma concentration in mouse at 25 mg/kg, po measured after 3 hrs; type: ADME, organism-based; summary of the method: as §1
[10] = molecular target: T2, Menin (Homo sapiens, UniProt O00255); assay: Binding affinity to menin (unknown origin) incubated for 1 hr by fluorescence polarization-based competitive binding assay
T2 sequence (O00255 whole entry): T1 sequence (whole entry)

| SMILES | IC50 [1] [nM] | Activity [2] [%] | Activity [3] [%] | Activity [4] [%] | IC50 [5] [nM] | Activity [6] [%] | concentration at 6 h [7] [ng/mL] | concentration at 1 h [8] [ng/mL] | concentration at 3 h [9] [ng/mL] | IC50 [10] [nM] |
| --- | --- | --- | --- | --- | --- | --- | --- | --- | --- | --- |
| C=CC(=O)N1C[C@H]2C[C@@H]1CN2S(=O)(=O)c1ccc(N2CC(CN3CCC([C@@](CN4CCC4)(c4cccc(F)c4)[C@H]4CCC[C@@H]4NC(=O)OC)CC3)(OC)C2)cc1 | 504 | 0 | 0 | 45.1 | 436 | 0 |  |  |  |  |
| COC(=O)N[C@H]1CCC[C@@H]1[C@](CN1CCC1)(c1cccc(F)c1)C1CCN(CC2(OC)CN(c3ccc(S(=O)(=O)C4CC4)cc3)C2)CC1 |  |  |  |  |  |  | 2200 | 8260 | 5750 |  |
| C=CC(=O)N1CCC[C@H](S(=O)(=O)c2ccc(N3CC(CN4CCC([C@@](CN5CCC5)(c5cccc(F)c5)[C@H]5CCC[C@@H]5NC(=O)OC)CC4)(OC)C3)cc2)C1 | 196 | 27.9 | 37.4 | 93.1 | 77 | 8.8 |  |  |  | 3 |
| C=CC(=O)N1CCC[C@@H](S(=O)(=O)c2ccc(N3CC(CN4CCC([C@@](CN5CCC5)(c5cccc(F)c5)[C@H]5CCC[C@@H]5NC(=O)OC)CC4)(OC)C3)cc2)C1 | 188 | 22.6 | 40.5 | 90 | 74 | 9.8 |  |  |  | 3.7 |
| COC(=O)N[C@H]1CCC[C@@H]1[C@](CN1CCC1)(c1cccc(F)c1)C1CCN(CC2(OC)CN(c3ccc(S(=O)(=O)C4CN(C(=O)/C=C/CN(C)C)C4)cc3)C2)CC1 | 49.7 | 83.4 | 85.4 | 90.9 | 2.3 | 36.9 |  |  |  | 2.7 |
| COC(=O)N[C@H]1CCC[C@@H]1[C@](CN1CCC1)(c1cccc(F)c1)C1CCN(CC2(C(=O)OC)CN(c3ccc(S(=O)(=O)C4CC4)cc3)C2)CC1 | > 10000 |  |  |  | > 1000 |  |  |  |  |  |
| C=CC(=O)N1CC(S(=O)(=O)c2ccc(N3CC(CN4CCC([C@@](CN5CCC5)(c5cccc(F)c5)[C@H]5CCC[C@@H]5NC(=O)OC)CC4)(OC)C3)cc2)C1 | 402 | 40.9 | 59.4 | 81.5 | 112 | 24.1 |  |  |  |  |
| C=CC(=O)N1CCC(S(=O)(=O)c2ccc(N3CC(CN4CCC([C@@](CN5CCC5)(c5cccc(F)c5)[C@H]5CCC[C@@H]5NC(=O)OC)CC4)(OC)C3)cc2)CC1 | 594 | 0 | 0 | 27 | 156 | 0 |  |  |  | 3.8 |
| COC(=O)N[C@H]1CCC[C@@H]1[C@](CN1CCC1)(c1cccc(F)c1)C1CCN(CC2CN(c3ccc(S(=O)(=O)C4CC4)cc3)C2)CC1 |  |  |  |  |  |  | 928 | 624 | 735 |  |
| COC(=O)N[C@H]1CCC[C@@H]1[C@](CN)(c1cccc(F)c1)C1CCN(CC2CN(c3ccc(S(=O)(=O)C4CC4)cc3)C2)CC1 | 553 |  |  |  | 192 |  |  |  |  |  |
